An excerpt weighted towards active compounds, which were near 2.3% of everything screened.
FN deposition inh – fibronectin deposition inhibition. AH1F fibroblasts, Alexa488-fibronectin deposition fluorescence, overnight. inhibition, % at 12.6 µM. 0.086% of 350,000 active. AID 743247;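 active = mean inhibition across replicates of 30% or more, regardless of how many single replicates reach that level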;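 note: positive control wells lacked labelled fibronectin entirely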
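Material – AH1F fibroblast monolayer, labelled fibronectin deposition · Reagent – labelled fibronectin 24 nM · Timing – 1 h adhesion, overnight exposure · Measured by – fluorescence at 485 nm excitation, 525 nm emission · Read-out – inhibition of fibronectin deposition signal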
PGC1a acetyl inh – PGC1a acetylation modulation, inhibitor mode; inhibition, % at 15.6 µM; AID 651687; U2OS PGC1a acetylation, AlphaScreen anti-acetyl-lysine; with virally co-expressed GCN5 acetyltransferase; 0.17% of 350,000 active;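 active = every replicate shows inhibition of at least 40%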;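 note: 0% = neutral control wells and 100% = positive control wells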
EWS-Fli block – inhibitors of EWS/Fli oncoprotein transcriptional activity; A673 NR0B1-luciferase reporter, viability-normalised; inhibition, % at 12.6 µM; 0.67% of 350,000 active; AID 651661;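 active = mean inhibition of at least 50% after viability correction, with every replicate also passing that limit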;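 note: firefly luciferase signal divided by Alamar Blue viability fluorescence both relative to DMSO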
Env fusion inh – blocks HIV Env-driven cell-cell fusion | inhibition, % at 12.3 µM | 1.1% of 360,000 active | HeLa-JRFL Env/CEM21 cell fusion, luciferase;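 active = mean replicate inhibition score of at least 50 and every replicate individually at or above 50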;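 note: 0% = plate neutral controls and 100% = maraviroc near 300 nM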
F508del corr – correctors of CFTR F508del function in bronchial epithelial cells; AID 720511; 0.36% of 350,000 active; activity (quench increase), % at 7.58 µM; CFBE cells, YFP halide quenching; stimulated with forskolin plus potentiator P3; % fluorescence drop versus neutral controls;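 active = mean added fluorescence quench of at least 8% versus neutral control, with both replicates also reaching 8%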;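 note: cells transiently co-express mutant CFTR-F508del with the halide-sensitive YFP; corrector assay measuring rescue of mutant channel to the surface after 24 h compound exposure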
PAX8 reporter – lowers PAX8-driven luciferase in RMG-I cells | RMG-I TPO-luciferase reporter, SteadyGlo, 24 h | inhibition, % at 12.6 µM | 1.2% of 360,000 active;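 active = mean replicate inhibition at least 60% with every replicate also reaching 60%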;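 note: luciferase light reporting Pax8 driven TPO promoter activity; plate controls were median of neutral control wells for no effect and mitoxantrone controls for full effect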
Numbers without * were called inactive; u = inconclusive; x = not tested or not shown; [ ] = another dose, or the depositor's remark.

SMILES	FN deposition inh	PGC1a acetyl inh	EWS-Fli block	Env fusion inh	F508del corr	PAX8 reporter
O=C1C=CC(=O)N1CCCCCCCCCCN1C(=O)C=CC1=O	44*	-6	37	-36	-6	68*
Cc1ccc2c(c1)[C@H]1[C@H](CO2)[C@H](c2ccccc2)[C@]2(C)C(=O)Nc3cc(Cl)ccc3C(=O)N12	x	16	x	x	x	x
CCOC(=O)N1CCN(C(=O)C[C@H]2C[C@@]3(C(=O)OC)C(=C[C@H](C(C)(C)C)O[C@@H]3C)N(CCC3=CCCCC3)C2=O)CC1	-3	x	13	98*	-3	32
CC(=O)N1[C@@H](CO)[C@@H]2c3ccccc3N(S(=O)(=O)c3cccc(C)c3)C[C@@H]21	x	-6	-7	x	0	-1
CO[C@@H]1CN(C)C(=O)c2ccc(NC(C)=O)cc2OC[C@@H](C)N(CC2CCCCC2)C[C@H]1C	0	x	x	x	x	x
Cc1noc(C)c1NC(=O)Nc1ccc2c(c1)CC(=O)N([C@@H](C)CO)C[C@H](C)[C@@H](CN(C)C(=O)Nc1ccccc1)O2	x	1	-3	-11[16.7 µM]	-1	3
Fc1ccc(COc2ccc(Br)cc2CNCc2ccncc2)cc1	-3	3	x	35	x	x
C[C@H](CO)N1C[C@H](C)[C@@H](CN(C)Cc2ccncc2)Oc2ccc(NC(=O)Nc3cccc4ccccc34)cc2CC1=O	x	-6	x	-120[16.7 µM]	3	67*
C[C@@H]1CN(C)C(=O)c2cccnc2O[C@@H]1CN(C)C	-21	x	x	x	x	x
Cc1ccc(S(=O)(=O)N[C@@H]2CC[C@@H](CCNC(=O)c3ccccc3F)O[C@@H]2CO)cc1	x	1	-6	15[16.7 µM]	-1	1
O=C(NCCc1ccccc1)C(c1cccs1)N(C(=O)CCl)c1ccc(Cl)cc1 (stereo unspecified)	9	x	x	14	x	111*
COc1ccc([C@@H]2C/C=C\C[C@@H](c3ccc(F)cc3)NC(=O)CCC(=O)N2)c(OC)c1	7	x	x	x	x	x
COc1ccc2c3c(n(C)c2c1)[C@@H](CO)N(Cc1ccc(F)cc1)CC31CCN(CC2CC2)CC1	x	-32	-3	x	2	x
C[C@H](CO)N1C[C@H](C)[C@@H](CN(C)S(=O)(=O)c2ccc(Cl)cc2)Oc2ccc(NC(=O)C3CC3)cc2CC1=O	-1	-4	4	x	-3	-11
CCN(Cc1nc2cc(Cl)ccc2c(=O)[nH]1)C(=O)c1cc(C2CC2)nn1-c1ccccc1	1	x	-1	86*	3	14
Cc1nc(SCC(=O)Nc2ccc(S(=O)(=O)N3CCOCC3)cc2)c2c(C)c(C)sc2n1	-1	-1	1	64*	3	43
CCOC(=O)C1=C[C@@H](C2CCCC2)N(S(=O)(=O)c2ccc([N+](=O)[O-])cc2)[C@H]1c1ccccc1	-15	-26	3	55*	-1	29
COc1ccc(C(=O)Nc2ccc3c(c2)OC[C@@H](C)N(C(C)=O)C[C@H](C)[C@@H](OC)CN(C)C3=O)cc1	-5	-12	8	x	u	x
CC[C@@]1(C(=O)OC)N[C@H](CN(C)C(=O)c2ccc(C(C)(C)C)cc2)[C@@H]2C(=O)N(Cc3ccccc3)C(=O)[C@@H]21	8	x	-5	79*	0	0
C[C@@H]1CCCCO[C@@H](CN(C)C(=O)Nc2ccc3c(c2)OCO3)[C@@H](C)CN([C@H](C)CO)C(=O)c2cc(NC(=O)NC3CCCCC3)ccc2O1	x	9	-1	3[16.7 µM]	1	1
COc1ccc(S(=O)(=O)N2CCC3(CC2)CN(C(=O)CN(C)C)[C@@H](CO)c2c3c3ccc(OC)cc3n2C)cc1	x	2	15	x	1	12
COc1ccccc1S(=O)(=O)Nc1ccc2c(c1)OC[C@H](C)NC[C@H](C)[C@@H](OC)CN(C)C2=O	-5	8	-5	x	-1	x
C[C@@H]1CN([C@@H](C)CO)C(=O)Cc2cc(NC(=O)CCN3CCOCC3)ccc2O[C@@H]1CN(C)S(=O)(=O)c1ccc(F)cc1	x	5	-5	x	-2	-4
CC(C)[C@H]1C(=O)N[C@H](c2ccc3c(c2)OCO3)CC=CC[C@@H](C)Oc2ccccc2C(=O)N1C (mixture of isomers)	8	x	x	x	x	x
COc1ccc2nc(C)cc(Nc3ccc(N4CCN(C)CC4)cc3)c2c1	16	6	80*	-81	0	59
SMILES	FN deposition inh	PGC1a acetyl inh	EWS-Fli block	Env fusion inh	F508del corr	PAX8 reporter
NC(=O)c1oc2ccccc2c1NC(=O)c1ccc([N+](=O)[O-])o1	4	11	49	-4	-6	74*
Cc1ccc(S(=O)(=O)N(C)C[C@@H]2OCCCC[C@H](C)Oc3ccc(NS(=O)(=O)c4ccc(F)cc4)cc3C(=O)N([C@H](C)CO)C[C@@H]2C)cc1	-7	-2	-2	-25[16.7 µM]	-3	70*
CCc1ccc(-c2nc(CSCC(=O)N3CCN(c4ccccn4)CC3)c(C)o2)cc1	-1	x	x	86*	x	25
O=C(C[C@@H]1C[C@@H]2c3cc(NS(=O)(=O)c4ccc(F)cc4)ccc3O[C@@H]2[C@@H](CO)O1)NCc1ccc(Oc2ccccc2)cc1	x	-7	36	-12[16.7 µM]	1	106*
CN(C(=S)NC1CCCCC1)C1(c2ccccc2Cl)CCCCC1=O (stereo unspecified)	-6	x	x	93*	x	0
O=C1/C(=N\S(=O)(=O)c2cccs2)C([n+]2ccccc2)=C([O-])c2ccccc21	-1	x	-10	9	-8	78*
C[C@@H]1CN([C@@H](C)CO)C(=O)c2cc(NC(=O)Nc3cccc4ccccc34)ccc2O[C@@H]1CN(C)Cc1ccc2c(c1)OCO2	x	-13	2	16[16.7 µM]	3	76*
COc1ccc2c3c([nH]c2c1)[C@H](CO)N(C(=O)c1ccncc1)CC31CN(C(=O)C2CCC2)C1	x	0	-12	x	1	-20
C[C@@H]1CCCCO[C@@H](CN(C)Cc2ccc(Cl)c(Cl)c2)[C@H](C)CN([C@H](C)CO)C(=O)c2cc(NC(=O)c3ccccc3)ccc2O1	-18	-17	29	24[16.7 µM]	2	97*
Cc1ccc(S(=O)(=O)c2c(N)n(CCC(C)C)c3nc4ccccc4nc23)cc1	-1	-10	x	81*	x	x
C[C@H]1CN([C@@H](C)CO)C(=O)Cc2cc(NC(=O)Nc3ccc(C(F)(F)F)cc3)ccc2O[C@H]1CN(C)S(=O)(=O)c1ccc(F)cc1	x	-7	54*	-4[16.7 µM]	7	40
C[C@H](CO)N1C[C@H](C)[C@H](CN(C)S(=O)(=O)c2cccc(F)c2)Oc2cc(C#CCN(C)C)ccc2S1(=O)=O	5	0	12	-13[16.7 µM]	3	4
CCc1ccc2nc(SCC(=O)Nc3ccccc3N3CCOCC3)c(C#N)cc2c1	-7	1	59*	-26	2	37
CC(=O)N1C[C@@H]2C(c3ccc(Br)cc3)[C@H](C1)N2Cc1ccc(F)cc1 (stereo partly specified)	-2	x	x	x	x	x
COc1ccc(OCC(=O)Nc2ccc(N3CCN(C(=O)c4ccccc4)CC3)c(Cl)c2)cc1	x	x	x	62*	-2	20
Cc1ccccc1-c1ccc(C2[C@@H]3CN(C(=O)Cc4ccncc4)C[C@H]2N3)cc1 (stereo partly specified)	4	-3	3	x	0	-9
CCc1ccc(C2=NNC(=Nc3cccc(S(=O)(=O)N(C)C)c3)SC2)cc1	-15	x	36	80*	x	104*
C[C@@H]1CCCCO[C@H](CN(C)Cc2ccc(Cl)c(Cl)c2)[C@@H](C)CN([C@@H](C)CO)C(=O)c2cc(NC(=O)NC3CCCCC3)ccc2O1	x	11	-1	x	6	70*
COc1cccc(-c2ccc(C3[C@H]4CNC[C@@H]3N4Cc3cc(F)ccc3F)cc2)c1 (stereo partly specified)	-1	x	4	x	0	x
O=C(Nc1cccc(F)c1)N1C[C@@H]2[C@H](c3ccccc31)[C@H](CO)N2C(=O)c1cccnc1	-12	-1	-11	x	-5	-2
COc1cc(C=O)ccc1O	5	x	6	x	0	-16
CC1(C)C(=O)OC(c2cccn2-c2ccc([N+](=O)[O-])cc2)C(C)(C)C1=O (stereo unspecified)	7	x	x	6	x	-4
O=C(NCCc1ccccc1)c1cc([N+](=O)[O-])ccc1N1CCOCC1	5	-2	-5	19	1	x
CCN(CC)c1ccc2c(cc1=O)[C@@H](NC)CCc1cc(OC)c(OC)c(OC)c1-2	-28	x	60*	-253	9.5*	98*
COc1ccc(/C=C2\CN(Cc3ccccc3)C/C(=C\c3ccc(OC)cc3)C2=O)cc1	-4	x	-9	-22	-2	6

Source: PubChem
